High-throughput results (PubChem BioAssay)
mABHD4 FP: inhibitors of mouse ABHD4; hit rate 0.54% among 370,000; Q8VD66; inhibition, % at 8.92 µM; purified mABHD4, FP-Rh probe fluorescence polarization; AID 720543;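 active = inhibition exceeding the mean over every tested compound plus 3 SD, cut at about 30% in these data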;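 also: 0% = plate median of compound wells and 100% = S159A mutant with DMSO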
Target sequence (Q8VD66 whole entry, looked up): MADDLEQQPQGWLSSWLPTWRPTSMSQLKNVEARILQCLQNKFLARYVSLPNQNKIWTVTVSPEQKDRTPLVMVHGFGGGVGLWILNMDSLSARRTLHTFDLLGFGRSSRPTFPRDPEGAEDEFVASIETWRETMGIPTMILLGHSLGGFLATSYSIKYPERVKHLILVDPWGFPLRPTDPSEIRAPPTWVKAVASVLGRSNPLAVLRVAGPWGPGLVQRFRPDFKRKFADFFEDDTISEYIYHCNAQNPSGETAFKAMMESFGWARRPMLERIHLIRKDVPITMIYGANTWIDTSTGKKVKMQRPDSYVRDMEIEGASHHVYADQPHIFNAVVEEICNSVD
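System: mouse ABHD4 enzyme, wild type / Medium: HEPES pH 7.0, NaCl, Pluronic buffer / Reagent: FP-Rh activity-based fluorescent probe / Control set: S159A mutant high control, sample median low control / Detection: fluorescence polarization with parallel and perpendicular emission, 525/598 nm / Schedule: 45 min + 60 min at 25 °C / Compound dosing: 8.92 µM, single dose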
ATG4B inh: blocks human ATG4B protease cleavage of LC3 substrate | ATG4B cleavage of LC3-PLA2, NBD-HPC fluorescence, 1 h | inhibition, % at 8.33 µM | Q9Y4P1 | hit rate 0.51% among 340,000; in the data active = inhibition above about 40%
PRMT1 FP inh: inhibitors of human PRMT1 | Q99873 | recombinant PRMT1, activity-based probe fluorescence polarization | inhibition, % at 2.79 µM | hit rate 1.3% among 370,000 | AID 652257;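 active = inhibition above about 21% made by adding two undisclosed values, limit read from the data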
SIAE primary: inhibitors of human sialic acid acetylesterase SIAE | Q9HAT2 | SIAE FP-Rh probe binding, fluorescence polarization | inhibition, % at 9.66 µM | hit rate 0.69% among 370,000;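 active = inhibition above a cutoff: mean of compounds within the control limits plus 3 SD of those, cut at about 17% in these data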;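 also: 0% = plate median of compound wells and 100% = probe without SIAE protein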
HTRA1 inh: blocks human HTRA1 serine peptidase; AID 504803; recombinant HTRA1, FP-rhodamine activity-based probe, fluorescence polarization; inhibition, % at 5.96 µM; hit rate 0.5% among 340,000; Q92743; in the data active = inhibition above about 36%;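 also: 0% = enzyme with DMSO and 100% = wells lacking enzyme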
TCR-CD3 inh: blocks the human TCR-CD3 interaction; TAMRA-labeled TCR probe fluorescence, biochemical; inhibition, % at 9.4 µM; hit rate 0.37% among 360,000; AID 651800; in the data active = inhibition above about 19%;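 also: recombinant mutant TCR 2C K166C tagged with TAMRA read by polarization; 0% = receptor in buffer alone and 100% = receptor with positive control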
SIAE confirm: human SIAE inhibition, confirmation | hit rate 13% among 2,300 | SIAE FP-Rh activity-based probe, fluorescence polarization | shares compounds with SIAE primary | inhibition, % at 9.66 µM;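 active = mean inhibition of the replicates above the hit cutoff set in the primary screen, cut at about 17% in these data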;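 also: 0% = SIAE with DMSO and probe and 100% = probe without SIAE; inhibitors lower polarization as more probe stays unbound to SIAE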
Starred values were filed as active, the others as inactive; . = no result given. A selection: hits, their analogues and other compounds. The true share with any hit is near 2.9%.

SMILES | mABHD4 FP | ATG4B inh | PRMT1 FP inh | SIAE primary | HTRA1 inh | TCR-CD3 inh | SIAE confirm
COc1ccccc1C(=O)N1CCN(C(=O)[C@H]2O[C@@H](n3cnc(C(N)=O)n3)[C@H](O)[C@@H]2O)CC1 | 0 | . | -7 | 19* | . | 1 | 13
COC(=O)CSc1nc(-c2ccc(F)cc2)cc(C(F)(F)F)n1 | 1 | -2 | -2 | 28* | -4 | 10 | 1
COC(=O)[C@]12C[C@H](CC(=O)N3CCN(C(=O)C4CC4)CC3)C(=O)N(Cc3ccco3)C1=C[C@H](COCc1ccccc1)O[C@@H]2C | 2 | . | 3 | -3 | . | . | .
COc1cc(/C=C2\SC(c3ccc(C)cc3)=NC2=O)cc(OC)c1OC | . | -30 | . | . | 1 | . | .
COc1cc(C2c3c([nH]c(=O)[nH]c3=O)Nc3ccc4ccccc4c32)ccc1O (configuration not stated) | 15 | 1 | -1 | 30* | 8 | 4 | 37*
CCCCS(=O)(=O)N1CCCc2nc(-c3ccccc3)ccc21 | -2 | . | -2 | 2 | . | 3 | .
CC(=O)c1cccc(NC(=S)NC2CCCCC2)c1 | 5 | 9 | 5 | 19* | 7 | -2 | -1
COc1ccc(-c2cc(NC(=O)Cc3c(C)[nH]c4ccccc34)ccc2Nc2cccnc2)cc1OC | 5 | . | 2 | 17* | . | 0 | 6
Cc1oc(-c2ccccc2Cl)nc1CS(=O)CC(=O)NCc1ccco1 (configuration not stated) | 1 | -1 | 1 | 2 | -3 | 4 | .
Cc1ccc(-c2cc(-c3ccco3)c3c(N)c(C(=O)NN)oc3n2)cc1 | 15 | -26 | -1 | 28* | 25 | 16 | 45*
COc1ccc(Cn2cc(COC(=O)N3CCCC3)nn2)cc1 | 5 | . | -4 | 1 | . | . | .
O=C(OCc1cn(Cc2c(F)cccc2F)nn1)N1CCCC1 | 8 | . | 1 | 4 | . | . | .
CN1c2ccc(-c3cccc(F)c3)cc2[C@H]2[C@H](CCN2S(=O)(=O)c2cccc(F)c2)[C@H]1CO | 12 | . | -2 | 3 | . | . | .
COC(=O)[C@]12C[C@H](CC(=O)NCc3ccccc3)C(=O)N(Cc3ccco3)C1=C[C@H](COCc1ccccc1)O[C@@H]2C | -3 | . | -2 | -9 | . | . | .
Cc1csc(Nc2ccc(Cl)cc2)n1 | -2 | 8 | -6 | 19* | -2 | 3 | 1
Cc1cc(C(=O)COC(=O)c2ccc[nH]c2=O)c(C)n1-c1ccccc1F | 8 | 2 | 4 | -2 | 1 | -4 | .
CN(C)c1ccc(CNc2nc3cc(-c4ccc(F)cc4)sc3c(=O)n2C)cc1 | -7 | . | -5 | 17* | . | 1 | 3
Cc1ccc(C(C)C)c(OCc2ccc(C(=O)N/N=C/c3ccc(C(=O)O)cc3)cc2)c1 | -26 | -7 | -3 | -107 | -17 | 7 | .
Nc1ncnc2nc(Sc3ccc(Cl)cc3)[nH]c12 | 4 | 1 | -1 | -1 | 6 | 3 | .
Nc1[nH]c(C(=O)c2ccccc2)c(-c2ccccc2[N+](=O)[O-])c1C(=O)NCCc1c[nH]c2ccccc12 | 23 | . | 4 | 18* | . | -4 | 1
Cc1[nH]c2ccccc2c1/C=N/NC(N)=S | 6 | -9 | 7 | 7 | -1 | -6 | .
CC(C)(C)N1Cc2nnn(Cc3ccccc3)c2-c2ccccc2S1(=O)=O | 2 | . | 2 | -2 | . | . | .
Cc1ccc(NC(=S)NNS(=O)(=O)c2ccc3ccccc3c2)cc1Cl | -5 | -12 | 2 | 18* | -7 | -9 | 4
CCCN(CC1CC1)c1nc(C)nc2c1nnn2Cc1ccccc1 | -5 | . | -3 | -1 | . | . | .
COC(=O)[C@]12C[C@H](CC(=O)NCc3cccs3)C(=O)N(Cc3ccccc3)C1=C[C@H](C(C)(C)C)O[C@@H]2C | 0 | . | -2 | -3 | . | 4 | .
SMILES | mABHD4 FP | ATG4B inh | PRMT1 FP inh | SIAE primary | HTRA1 inh | TCR-CD3 inh | SIAE confirm
C=CCCC1(CCC)C(=O)/C(=C(\O)c2ccccc2)C(=O)C(CCC)=C1OC (configuration not stated) | 4 | . | -2 | 3 | . | . | .
Cc1ccccc1Cn1cc(CN2[C@H](CC(C)C)COc3cc(Br)ccc3S2(=O)=O)nn1 | -1 | . | 1 | 1 | . | . | .
CC(C)c1ccc(OCC(=O)NC2CC(C)(C)NC(C)(C)C2)c(Br)c1 | 3 | -12 | 0 | 18* | 3 | 9 | -4
C=CCN(Cc1ccc2c(c1)OCO2)C(C#CC1CC1)C(C)C (configuration not stated) | 7 | . | 0 | 1 | . | . | .
O=c1[nH]c(=O)n(Cc2ccccc2)c2nc(-c3ccco3)cc(C(F)(F)F)c12 | 13 | -4 | 1 | 1 | 4 | 4 | .
O=C(Cn1nnc2ccccc21)OCC(=O)c1ccccc1 | 0 | -13 | 4 | 19* | 0 | 2 | -3
Cc1ccc(NC(=Nc2ccc(Br)cc2)N2CCOCC2)cc1C | 0 | -6 | -8 | 18* | -3 | -4 | -2
Cc1onc(-c2ccccc2)c1C(=O)N/N=C/c1cccc(O)c1 | -4 | -10 | -4 | 10 | 2 | 5 | .
Cc1ccccc1C(=O)/C=C1\NC(=O)CS1 | 0 | -15 | -1 | 17* | 1 | -3 | 2
O=C(Nc1cc(S(=O)(=O)N2CCOCC2)ccc1N1CCCCC1)c1cc(-c2ccccn2)nc2ccccc12 | -1 | 2 | 11 | 18* | -2 | -3 | 9
COC(=O)[C@]12C[C@H](CC(=O)NCc3cccc(C(F)(F)F)c3)C(=O)N(Cc3ccccc3)C1=C[C@H](C(C)(C)C)O[C@@H]2C | -3 | . | 2 | 27* | . | 1 | -2
CCCS(=O)(=O)NC(=O)C1(C)CCN(C(=O)CSc2ccccc2)C1 (configuration not stated) | 5 | . | 3 | 20* | . | -5 | 0
CCOC(=O)c1c(-c2ccccc2)csc1NC(=O)/C(C#N)=C/c1ccc(O)c(OC)c1 | -9 | 10 | -4 | 19* | -38 | -9 | 14
O=C(N[C@H](Cc1ccccc1)C(=O)NCC1CCCO1)[C@H]1O[C@@H](n2ccc(=O)[nH]c2=O)[C@H](O)[C@@H]1O (some centres not stated) | 5 | . | -4 | 2 | . | -7 | .
C=CC[C@@H]1NN2C(=O)[C@@H](CCCC)[C@@H]3c4cc5ccccc5cc4C=NN3[C@@H]2c2cc3ccccc3cc21 | 0 | . | 1 | -8 | . | . | .
COc1ccc(Nc2ccc(S(=O)(=O)N3CCCCC3)cc2[N+](=O)[O-])cc1Cl | 14 | 6 | 0 | 25* | 6 | 4 | -1
O=C(Cc1csc(NC(=O)c2ccc(F)cc2)n1)NO | 2 | -6 | -2 | 24* | 14 | 4 | 17
COc1ccccc1CNC(=O)C1CCCN(S(C)(=O)=O)C1 (configuration not stated) | 4 | 4 | 0 | 23* | -3 | 5 | -1
O=C(CCn1c2c(c3ccccc31)CCCC2)NNC(=O)c1ccccc1Cl | -12 | 8 | 3 | -3 | 4 | -5 | .
